Assay results published in ChEMBL document CHEMBL1128459, “Characterization of potent and selective antagonists at postsynaptic 5-HT1A receptors in a series of N4-substituted arylpiperazines” (J Med Chem, 1995).

What was measured:
Rattus norvegicus [1] = assay: Compound after subcutaneous administration was evaluated for antagonist activity against hypothermia induced by 8-hydroxy -DPAT in rat; format: functional; conditions: sc, read-out: ID50 (the source's name)
In short: (§1)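 Male Wistar rats (200-220 g) had rectal temperature taken, then received the test drug sc in distilled water (1.0 mL/kg). After 30 min they got 8-OH-DPAT 0.16 mg/kg sc, and temperature was remeasured 30 min later. Change from basal was scored.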

Rattus norvegicus [2] = organism: Rattus norvegicus; assay: Maximum antagonist effect (% effect) expressed relative to 8-hydroxy-DPAT (100%); format: functional
In short: (§2)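 In the rat rectal-temperature model (sc dosing, 8-OH-DPAT 0.16 mg/kg sc for antagonism), the maximal percentage of induced hypothermia (agonist) and of block of 8-OH-DPAT hypothermia (antagonist) was recorded. Each value is given with the dose at which it was reached.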

[3] = target: 5-hydroxytryptamine receptor 1B (Rattus norvegicus, UniProt P28564); assay: Binding affinity at 5-hydroxytryptamine 1B receptor
Chain of 5-hydroxytryptamine receptor 1B (P28564 whole entry): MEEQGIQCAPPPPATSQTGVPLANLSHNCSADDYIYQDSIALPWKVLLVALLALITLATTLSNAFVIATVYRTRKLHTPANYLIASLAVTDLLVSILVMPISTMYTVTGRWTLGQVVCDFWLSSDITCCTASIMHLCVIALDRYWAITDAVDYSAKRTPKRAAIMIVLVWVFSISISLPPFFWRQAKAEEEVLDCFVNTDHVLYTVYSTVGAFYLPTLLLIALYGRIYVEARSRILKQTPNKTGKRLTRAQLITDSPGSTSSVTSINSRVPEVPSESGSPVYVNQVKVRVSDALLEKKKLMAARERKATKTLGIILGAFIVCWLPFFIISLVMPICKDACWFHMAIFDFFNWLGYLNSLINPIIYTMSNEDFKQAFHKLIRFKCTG
In short: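 Rat frontal cortex membranes (1/40 wt/vol) were homogenized in 50 mM Tris pH 7.7 with pargyline, 4 mM CaCl2 and 0.1% ascorbic acid, then preincubated for 30 min at 37 °C. Labelled with 2.0 nM [3H]-5-HT, with 100 nM 8-OH-DPAT and 100 nM mesulergine masking 5-HT1A/5-HT2A sites; 5-CT defined nonspecific binding.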

Rattus norvegicus [4] = assay: Minimum effective antagonist dose administered subcutaneously; format: functional; conditions: sc, read-out: MED; in short: as §1
Rattus norvegicus [5] = assay: Minimum effective agonist dose administered subcutaneously; format: functional; conditions: sc, read-out: MED
In short: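 Male Wistar rats (200-220 g) were given the test drug alone sc in water (1.0 mL/kg), with vehicle reinjected at 30 min. Rectal temperature change from basal was measured 60 min after the first injection. MED for hypothermia was set against vehicle by ANOVA with Dunnett's test, P < 0.05.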

[6] = target: T1, Adrenergic receptor alpha-1 (Rattus norvegicus, UniProt P15823+P23944+P43140); assay: In vitro binding affinity towards Alpha-1 adrenergic receptor in rat cortex was determined using [3H]prazosin as radioligand
T1 sequence (P15823 whole entry): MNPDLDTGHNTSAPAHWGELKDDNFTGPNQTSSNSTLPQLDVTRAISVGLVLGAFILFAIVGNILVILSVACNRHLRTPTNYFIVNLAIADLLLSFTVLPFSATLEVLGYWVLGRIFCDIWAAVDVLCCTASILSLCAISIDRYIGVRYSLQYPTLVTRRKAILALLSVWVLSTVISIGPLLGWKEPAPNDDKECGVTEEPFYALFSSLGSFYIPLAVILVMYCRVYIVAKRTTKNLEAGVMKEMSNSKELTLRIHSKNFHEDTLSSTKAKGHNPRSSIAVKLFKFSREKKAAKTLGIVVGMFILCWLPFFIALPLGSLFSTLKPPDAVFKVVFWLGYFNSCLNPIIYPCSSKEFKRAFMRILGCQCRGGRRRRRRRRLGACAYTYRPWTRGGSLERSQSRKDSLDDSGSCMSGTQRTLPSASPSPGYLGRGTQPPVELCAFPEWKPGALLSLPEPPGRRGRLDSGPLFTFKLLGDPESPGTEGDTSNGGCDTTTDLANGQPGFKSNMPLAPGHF
T1 sequence (P23944 whole entry): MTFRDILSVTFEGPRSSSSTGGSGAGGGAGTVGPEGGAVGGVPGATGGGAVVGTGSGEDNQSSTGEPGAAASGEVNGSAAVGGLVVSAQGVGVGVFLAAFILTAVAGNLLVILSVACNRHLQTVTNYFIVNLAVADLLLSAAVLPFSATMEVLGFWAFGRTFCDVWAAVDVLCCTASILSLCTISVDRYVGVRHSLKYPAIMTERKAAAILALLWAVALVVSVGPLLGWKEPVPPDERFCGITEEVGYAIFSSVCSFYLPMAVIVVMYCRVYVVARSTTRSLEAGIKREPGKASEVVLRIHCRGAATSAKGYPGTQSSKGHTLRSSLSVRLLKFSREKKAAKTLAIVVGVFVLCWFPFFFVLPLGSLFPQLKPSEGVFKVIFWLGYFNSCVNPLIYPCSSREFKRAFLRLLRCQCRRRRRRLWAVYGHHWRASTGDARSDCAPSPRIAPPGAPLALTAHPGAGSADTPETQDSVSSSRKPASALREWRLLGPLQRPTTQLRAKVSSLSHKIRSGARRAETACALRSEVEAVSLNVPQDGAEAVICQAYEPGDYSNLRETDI
T1 sequence (P43140 whole entry): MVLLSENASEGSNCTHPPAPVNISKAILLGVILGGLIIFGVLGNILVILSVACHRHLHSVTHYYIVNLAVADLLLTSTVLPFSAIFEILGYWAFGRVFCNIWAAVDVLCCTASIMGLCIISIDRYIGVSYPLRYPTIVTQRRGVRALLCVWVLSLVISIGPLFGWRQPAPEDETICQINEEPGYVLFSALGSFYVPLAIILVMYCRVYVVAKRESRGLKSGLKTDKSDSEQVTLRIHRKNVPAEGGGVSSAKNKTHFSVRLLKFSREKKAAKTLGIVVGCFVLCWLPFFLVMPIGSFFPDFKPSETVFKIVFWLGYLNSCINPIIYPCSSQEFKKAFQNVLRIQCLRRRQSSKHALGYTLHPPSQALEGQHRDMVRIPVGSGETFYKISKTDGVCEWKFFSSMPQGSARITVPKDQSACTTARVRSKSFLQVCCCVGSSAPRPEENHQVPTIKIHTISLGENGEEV
In short: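 Rat frontal cortex membranes (1/80 wt/vol), no preincubation, in 50 mM Tris pH 7.6 with 4 mM CaCl2 and 0.1% ascorbic acid. Ligand 0.2 nM [3H]prazosin, with phentolamine for nonspecific binding. Incubation 60 min at 25 °C, then filtration. IC50 obtained by regression and converted to pKi with radioligand Kd from saturation experiments.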

[7] = target: Serotonin 1a (5-HT1a) receptor/Adrenergic receptor alpha-1 (Rattus norvegicus) (UniProt P15823+P23944+P43140+P19327); assay: Ki ratio measured as the Ki values of alpha-1 adrenergic receptor to that of 5-hydroxytryptamine 1A receptor; format: protein assay
[8] = Ratio of MED (agonist) to that of MED (antagonist) values.; format: functional
In short: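 The MED for inducing hypothermia alone was divided by the MED for blocking 8-OH-DPAT (0.16 mg/kg sc) hypothermia. Both MEDs came from sc dosing in male Wistar rats and were tested against vehicle by ANOVA with Dunnett's test, P < 0.05.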

D(2) dopamine receptor [9] = target: T2, D(2) dopamine receptor (Rattus norvegicus, UniProt P61169); assay: In vitro binding affinity towards dopamine D2 receptor in rat striatum was determined using [3H]-spiperone as radioligand; format: tissue-based
T2 sequence (P61169 whole entry): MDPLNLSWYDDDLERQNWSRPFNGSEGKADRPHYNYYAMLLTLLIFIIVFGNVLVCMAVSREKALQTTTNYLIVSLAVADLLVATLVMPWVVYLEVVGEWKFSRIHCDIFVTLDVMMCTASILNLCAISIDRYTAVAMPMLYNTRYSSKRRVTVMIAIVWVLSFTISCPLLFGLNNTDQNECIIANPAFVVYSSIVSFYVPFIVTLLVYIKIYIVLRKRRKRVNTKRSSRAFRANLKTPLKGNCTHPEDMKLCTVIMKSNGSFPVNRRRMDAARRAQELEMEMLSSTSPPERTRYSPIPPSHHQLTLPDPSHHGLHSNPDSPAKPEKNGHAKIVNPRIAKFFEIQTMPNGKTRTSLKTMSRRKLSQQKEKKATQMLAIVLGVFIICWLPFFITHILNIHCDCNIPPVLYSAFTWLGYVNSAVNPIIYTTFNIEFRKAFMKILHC
In short: (§3)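 Rat striatal membranes (1/300 wt/vol), no preincubation, in 50 mM Tris pH 7.4 with CaCl2, ascorbic acid, 5 mM KCl, 1 mM MgCl2 and 120 mM NaCl. Ligand 0.2 nM [3H]spiperone, with 100 nM ketanserin masking 5-HT2A sites; raclopride defined nonspecific binding. Incubation 30 min at 37 °C, then filtration. pKi derived from regression-based IC50.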

[10] = target: T3, 5-hydroxytryptamine receptor 1A (Rattus norvegicus, UniProt P19327); assay: Binding affinity at 5-hydroxytryptamine 1A receptor
T3 sequence (P19327 whole entry): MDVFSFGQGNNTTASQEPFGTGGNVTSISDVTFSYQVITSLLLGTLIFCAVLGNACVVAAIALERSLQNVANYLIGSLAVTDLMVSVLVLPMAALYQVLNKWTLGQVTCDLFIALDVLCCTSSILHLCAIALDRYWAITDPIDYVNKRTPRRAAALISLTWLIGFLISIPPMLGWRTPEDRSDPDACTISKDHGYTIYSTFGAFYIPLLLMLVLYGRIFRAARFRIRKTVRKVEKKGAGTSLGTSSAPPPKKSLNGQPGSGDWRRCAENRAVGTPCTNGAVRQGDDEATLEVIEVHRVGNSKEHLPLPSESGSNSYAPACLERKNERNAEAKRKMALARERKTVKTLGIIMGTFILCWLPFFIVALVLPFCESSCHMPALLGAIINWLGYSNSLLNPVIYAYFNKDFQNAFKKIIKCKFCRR
In short: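 Rat hippocampal membranes (1/100 wt/vol) in 50 mM Tris pH 7.7 with 4 mM CaCl2, 0.1% ascorbic acid and pargyline. Membranes were spun at 25000g, preincubated 30 min at 37 °C and respun, then incubated with 0.4 nM [3H]-8-OH-DPAT for 30 min at 25 °C. 5-HT defined nonspecific binding, and samples were filtered on PEI-soaked GF/B. IC50 came from regression; pKi = −log[IC50/(1+[L]/Kd)].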

[11] = target: D(2) dopamine receptor (Rattus norvegicus) (UniProt P61169)
Chain of D(2) dopamine receptor (Rattus norvegicus) (P61169 whole entry): as the sequence (P61169 whole entry) above

Rattus norvegicus [12] = organism: Rattus norvegicus; assay: Maximum agonist effect (% effect) expressed relative to 8-hydroxy-DPAT (100%); format: functional; in short: as §2
D(2) dopamine receptor [13] = target: T2, D(2) dopamine receptor; assay: In vitro binding affinity towards Dopamine receptor D2 in rat striatum was determined using [3H]-spiperone as radioligand; format: tissue-based; in short: as §3
[14] = target: D(2) dopamine receptor (Rattus norvegicus) (UniProt P61169); assay: Inhibitory activity against methyl-phenidate-induced gnawing at dopamine receptor D2 in rat
In short: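 Male Wistar rats (200-220 g) received the test drug sc in water (1.0 mL/kg), then methylphenidate 40.0 mg/kg ip 30 min later. Observation began 30 min after that. Gnawing bouts were counted in 10 s per minute (maximum 10) by a blinded observer.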

D(2) dopamine receptor [15] = target: T2, D(2) dopamine receptor; assay: In vitro binding affinity towards Dopamine receptor D2 in rat striatum was determined using [3H]spiperone as radioligand; format: tissue-based; in short: as §3
[16] = target: 5-hydroxytryptamine receptor 1A (Rattus norvegicus) (UniProt P19327); assay: Ki ratio measured as the Ki values of dopamine receptor to that of 5-hydroxytryptamine 1A receptor

SMILES	ED50 (Rattus norvegicus [1]) [mg/kg]	Max effect (Rattus norvegicus [2]) [%]	Ki [3] [µM]	minimal effective dose (Rattus norvegicus [4]) [mg/kg]	minimal effective dose (Rattus norvegicus [5]) [mg/kg]	Log Ki [6]	Ki ratio [7]	Ratio [8]	Ki (D(2) dopamine receptor [9]) [µM]	Ki [10] [µM]	ID50 [11] [mg/kg]	Max effect (Rattus norvegicus [12]) [%]	Ki (D(2) dopamine receptor [13]) [µM]	ID50 [14] [mg/kg]	Ki (D(2) dopamine receptor [15]) [µM]	Ki ratio [16]
COc1cc2c(cc1OC)C(CCN1CCN(c3cccc4c3OCCO4)CC1)CC2 (stereo not given)	0.86	84	0.676	2.5	> 40	-7.81	9.8	> 16	0.132	0.00158	40	12				
c1ccc2c(c1)CC(N1CCN(c3cccc4c3OCCO4)CC1)C2	1.4	95	1.78	0.63	20	-6.84	81	31.7			> 40	46	0.347			
c1ccc2c(c1)CC2CCN1CCN(c2cccc3c2OCCO3)CC1 (stereo not given)	0.65	76		1.25	40	-7.66	35.4	32		0.000589	> 40	32	0.049			
c1ccc2c(c1)CCC2CCN1CCN(c2cccc3c2OCCO3)CC1 (stereo not given)	1.29	94		0.63	> 40			> 63.5		0.00158		19		> 40		
c1ccc2c(c1)CC(N1CCN(c3cccc4c3OCCCO4)CC1)C2	5.18	51	1.41	5	10	-6.68	55	2			> 40	72			0.195	
c1ccc2c(c1)CC2CCCN1CCN(c2cccc3ccoc23)CC1 (stereo not given)	2.5	47	1.41	2.5	10			4		0.00282		46		40		
c1ccc2c(c1)CCC2CN1CCN(c2cccc3c2OCCO3)CC1 (stereo not given)	1.32	63	0.2	0.63	10	-7.75	18.6	15.8		0.00174	> 40	43	0.0417			43.6
COc1ccccc1N1CCN(C[C@@H](C(=O)NC(C)(C)C)c2ccccc2)CC1	2.45	73	> 10	2.5	40	-5.94	35.6	16			> 40	50	0.389			
COc1ccccc1N1CCN(CCCCN2C(=O)c3ccccc3C2=O)CC1 [NAN-190]	97	56		0.63	5						10	100			0.0316	
c1ccc2c(c1)CC2CCN1CCN(c2cccc3ccoc23)CC1 (stereo not given)	1.12	91	1.51	1.25	> 40			> 32		0.00141		21		> 40		
c1ccc2c(c1)CC2CCCCN1CCN(c2cccc3c2OCCO3)CC1 (stereo not given)	1.43	88	0.631	5	> 10	-7.56	17.8	> 2		0.00129	> 40	0			0.0195	12.5
